Columns and labels:
[1] = system: human neutrophils, monocytes and lymphocytes; type: cell-based
[2] = system: lung cell populations of TDM-challenged C57BL/6 mice; test: In vivo cellular specificity of cFLFLFK-PEG12-Cy3 in TDM-challenged mouse lung; settings: 50 µg i.v., 4 h circulation, 5 days after TDM; flow cytometry, n=3
Procedure, shortened: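 Female C57BL/6 mice (8 weeks, 18–20 g) received 100 µg TDM i.v. Five days later they got 50 µg Cy3-labelled test compound i.v. (n=3) or PBS (n=2). Lungs were digested 4 h later, and cells (2×10^6/mL in HBSS+) were live/dead stained 30 min on ice. They were blocked 30 min (40% mouse serum), plated at 1×10^6/well and mAb-stained. Flow cytometry acquired 100,000 live events. Gated populations were CD11b+Ly6G+, CD3+, CD11c+CD11b-, CD11b+CD11c+, CD11b+CD11c- and marker-negative. Each population's share of total Cy3 signal was pooled across mice.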

C57BL/6 mouse lung = test: TDM-induced lung granulomatous inflammation in mice; type: in vivo
Procedure, shortened: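 TDM was given via tail vein as an oil-in-water emulsion (100 µL, 100 µg), or vehicle alone. Day-5 lungs were H&E-stained for light microscopy (histology mice 6 weeks old). Flow cytometry used five TDM-treated mice (female, 8 weeks) with live/dead staining and mAb gating: CD11b+Ly6G+ neutrophils, CD3+ lymphocytes, CD11c+CD11b- alveolar macrophages, CD11b+CD11c+ macrophages/dendritic cells, CD11b+CD11c- monocytes/immature macrophages. Values are percentages of all living cells.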

[3] = five TDM-administered mice, day 5

Substance: cFLFLFK-PEG12-Cy3
- Cy3 MFI on neutrophils compared with monocytes and lymphocytes [1]: significantly higher
- Dose dependence of binding to neutrophils, monocytes and lymphocytes [1]: Dose-dependent binding was observed on all cell types
- Targeting of lymphocytes and other (antibody-negative) cells in the lung [2]: not targeted

Substance: trehalose dimycolate [TDM]
- Lung histology (H&E) (C57BL/6 mouse lung; 100 µg TDM i.v., day 5, versus vehicle emulsion): patchy regions of granulomatous inflammation were observed
- Change in lung frequency of CD3+ lymphocytes (C57BL/6 mouse lung; 100 µg TDM i.v., day 5, flow cytometry): unchanged
- Frequency increase of lung neutrophils compared to vehicle-injected mice (C57BL/6 mouse lung; 100 µg TDM i.v., day 5, flow cytometry, data not shown): 9.1% ± 6.4%
- Percentage of alveolar macrophages relative to all living lung cells (C57BL/6 mouse lung; [3]): 6.3% ± 1.7%
- Percentage of immature macrophages/monocytes relative to all living lung cells (C57BL/6 mouse lung; [3]): 20.1% ± 3.1%
- Percentage of lymphocytes relative to all living lung cells (C57BL/6 mouse lung; [3]): 10.7% ± 2.5%
- Percentage of macrophages/dendritic cells relative to all living lung cells (C57BL/6 mouse lung; [3]): 17.7% ± 7.7%
- Percentage of neutrophils relative to all living lung cells (C57BL/6 mouse lung; [3]): 9.2% ± 3.7%
